Assay: Toxicity liver stage against HepG2, at 10uM
Assay type: cell-based
Parameters: test concentration 10 uM, cell line HepG2-A16-CD81EGFP
Settings: human, HepG2-A16-CD81EGFP cells; read-out: INHIBITION
In short: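 Uninfected HepG2-A16-CD81EGFP cells, 3 × 10^3 per well, 1536-well, plated on prespotted compound at 10 μM final, parasite-free screening media added to match infected plates; puromycin 10 μM positive, DMSO 0.5% negative; run in parallel with 48 h PbLuc assay at 37 °C, 5% CO2; viability by CellTiter-Glo luminescence, normalized to controls.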

SMILES	cytotoxicity at 10 µM
O=C(O)[C@@H]1CN(C(=O)c2ccc3[nH]nnc3c2)C[C@H]1c1ccccc1	-130%
N#Cc1ccc(N2CCCC3(CCN(c4cncnc4)C3=O)C2)nc1 (centres undefined)	-97.6%
Cc1noc(C)c1C(=O)NCC(c1cccc(F)c1)N(C)C (centres undefined)	-13.1%
C[S+]([O-])c1nncn1CC(=O)c1ccc(Br)cc1 (centres undefined)	0%
COCCC(=O)NCc1cccnc1-n1cnc2ccccc21	-8.42%
O=C(C1CCCC1)N1CC2(CCN(C3COC3)C2)OCc2ccccc21 (centres undefined)	4.92%
CC(C)(O)CCc1cccc(C(=O)N2CCC3(CCOCC3)CC2)c1	1.14%
CS(=O)(=O)c1ccc(NC(=O)CSc2ccc3c(c2)CCC3)cn1	11.8%
c1ccc(N2CC[C@H](OCC3CC3)[C@@H]2Cc2cccnc2)nc1	7.53%
COc1cc(NC2CCN(C3CCS(=O)(=O)CC3)CC2)ncn1	1.64%
Nc1cc2c(nn1)CCN(C(=O)c1csc(-c3ccccc3)n1)C2	-12.4%
Cc1ccc(C(=O)NS(C)(=O)=O)cc1I	6.22%
O=C(c1cscn1)N1C[C@H]2CCCC(OCc3cccnc3)[C@H]2C1 (some centres undefined)	-6.61%
CCOC(=O)c1n[nH]cc1CN1CCCC(N(C)Cc2ccccc2)C1 (centres undefined)	-1.44%
c1ccc(N2CCC(NCc3cccc4cn[nH]c34)C2)cc1 (centres undefined)	13.6%
Cc1ncncc1C(=O)N1C[C@@H]2CC[C@H]1CN(C(=O)c1ccncc1)C2	-7.61%
COc1ccc(OCc2nc(C(=O)N3CCCNC(=O)C3)co2)cc1	-45.1%
Cc1cccc(Cn2ccc(NS(C)(=O)=O)n2)c1	-6.6%
O=C(c1cc[nH]n1)N1CCC(F)(F)C2(CCN(c3ccccn3)C2)C1 (centres undefined)	2.38%
CN1CC2(CCN(C(=O)c3cccnc3)CC2)c2cccc(F)c21	6.17%
CC[C@@H]1N(Cc2ccoc2)CCC[C@]12CCC(=O)N2CCOC	11%
CC(C)c1cc(NC(=O)CN2CCC(N3CCNC3=O)CC2)on1	-10.7%

SMILES	cytotoxicity at 10 µM
Cc1cc(C)c(S(=O)(=O)Nc2c(C)nc(N3CCCC3)nc2C)cc1C	3.62%
CCc1c(C)nc2cc(C3CCN(Cc4ccc(F)cc4)C3)nn2c1O (centres undefined)	-18.6%
O=C(NCCc1ccncc1)C1CCN(Cc2ccco2)CC1	26.1%
Cc1c[nH]nc1C1CCCN(C(=O)Cn2cccn2)C1 (centres undefined)	-14.5%
CNC(=O)CS(=O)(=O)C1CCN(S(=O)(=O)c2ccccc2Br)CC1	-18.3%
CC(C)(C)c1n[nH]c(C2CN(C(=O)c3cnc[nH]3)CCO2)n1 (centres undefined)	0.152%
CCc1ncnc2c1CCN(Cc1ccc3c(c1)OCO3)CC2	-139%
Cn1nc(C(=O)N2CCOCC2)cc1C(=O)Nc1c(Cl)cccc1Cl	12%
Cc1ncsc1CN1C[C@H]2OCC[C@H]2[C@H](C(=O)NCC2CC2)C1	5.6%
Cc1nc(Nc2nccs2)cc(C2CCCN2C2CCOCC2)n1 (centres undefined)	-7.08%
CN(C)c1ncc(CN2CCC(c3nnsc3S(C)(=O)=O)CC2)cn1	4.12%
CC(NC(=O)C(C)(C)C#N)c1ccc(OCC2CC2)c(F)c1 (centres undefined)	2.31%
CC(C)c1sc(Cl)nc1C(=O)N1CCN(Cc2ccccc2)CC1	-2.7%
c1cnc2c(CN3CCCCC3c3ccncn3)cnn2c1 (centres undefined)	-10.2%
Cc1ccc(C2CCCN2Cc2nc(-c3ccco3)no2)cc1 (centres undefined)	26.1%
CC(=O)c1ccccc1-c1cc(C(=O)O)cc(S(=O)(=O)NC(C)C)c1	0.476%
CS(=O)(=O)N1CCCCC1c1ccc(Nc2cnccn2)nc1 (centres undefined)	6.39%
CN(Cc1ccccc1)C(=O)CCN1CCC2(CC1)[C@H](O)C[C@@H]2O	-7.55%
CCn1cc(CN(C)S(=O)(=O)c2cc(Cl)ccc2Cl)cn1	8.6%
Cc1ccccc1C(C(=O)NCc1nc(-c2ncccn2)no1)N(C)C (centres undefined)	3.09%
CCCn1nccc1NC(=O)CN1CCc2cnc(CC)nc2C1	2.31%
CCc1nc(C2CCCN2C(=O)CCc2ccc3c(c2)OCO3)no1 (centres undefined)	-4.62%

SMILES	cytotoxicity at 10 µM
CCc1nccn1-c1cncc(C2CCCN2Cc2ccccn2)n1 (centres undefined)	-3.47%
Cc1cnc(N2CC[C@@H]3O[C@H](COCc4ccccn4)CC[C@@H]32)nc1	-76.3%
CN(CCN1CCOCC1)C(=O)CCc1cccc(Cl)c1	-6.57%
CNCc1ccc([C@@H]2CN(C(C)=O)C[C@H]2C(N)=O)cc1	5.32%
CC(=O)Nc1nc(C(=O)N2CCCC2c2noc(C(C)C)n2)cs1 (centres undefined)	-20.1%
COc1cnc(N2C[C@H](CO)C[C@H](CN3CCOCC3)C2)nc1	-8.11%
CC(C)c1noc(CNc2ccccc2CC(=O)N(C)C)n1	-10.6%
O=C(CCN1CCSCC1c1ccccc1)N1CCOCC1 (centres undefined)	-12.5%
COCCNC(=O)c1cc2c(c3ccccc3n2C)n1C(=O)N(C)C	-72.6%
CC(C)N1CCCC(C(=O)N2CCN(c3cnn(C)c(=O)c3)CC2)C1 (centres undefined)	-3.75%
Cc1ccc(CN2Cc3c(C(=O)N4CCN(C)CC4)nn(C)c3C2)s1	-6.77%
CN1CCc2c(C#N)c(NCCCO)n3cnnc3c2C1	8.71%
Cc1ccc(S(=O)(=O)NC(=O)CCc2ccccc2)cc1N(C)C	-0.31%
CN(C)C(CNC(=O)c1ccnc(-n2cncn2)c1)c1ccccc1 (centres undefined)	-130%
CCn1nc(C)c(NC(=O)c2cc(NC(=O)C(C)C)n(C)n2)c1C	0.568%
CC(C)(C)NC(=O)C1(Cc2ccccc2-c2ccncc2)CCOCC1	-6.99%
COCCNC(=O)[C@H]1C[C@H]2OCC[C@H]2N(Cc2ccoc2)C1	-75.7%
CCN(CC)Cc1ccccc1NC(=O)N(C)Cc1ccc(OC)cc1	10.7%
COCc1noc(CNc2nc(C3CCCC3)nc3c2CCNCC3)n1	0.0228%
CCc1ccc(C2CC(=O)Nc3n[nH]cc32)o1 (centres undefined)	0.0773%
Cc1n[nH]c(C)c1-c1cc(-c2cccc(O)c2)nc(N)c1C#N	26.9%
CCS(=O)(=O)N1CCC2(CC1)CN(c1cncnc1)C(=O)CO2	6.91%

SMILES	cytotoxicity at 10 µM
CCC(O)CN1CCN(C(=O)c2ccc3c(c2)COC3)CC1 (centres undefined)	-6.58%
CN(Cc1nc(CC2CC2)no1)CC1COc2ccccc2O1 (centres undefined)	-3.89%
O=C(NCc1cncc2c1CCN(Cc1ccoc1)C2)C1CC1	4.03%
Cc1noc(C(C)C)c1C(=O)NCC1CCN(c2ccccc2)C1 (centres undefined)	-11.8%
COC(=O)[C@H](C)NC(=O)c1cc(-c2cccc(Cl)c2)no1	-7.25%
O=C(CN1CCCC(Cn2cncn2)C1)NCc1ccccc1F (centres undefined)	-4.65%
CCc1nnc2n1CCN(CCC(=O)Nc1cc(C)on1)C2	4.23%
Cc1nn(C)c(C)c1-c1nccnc1CC1CCNCC1	-2.38%
Cc1cc(-c2cnc(NC3CCCC3)nc2-c2ccc(C)o2)on1	-22.4%
CC(C)n1c(C2CCCN(CC(N)=O)C2)nc2ccccc21 (centres undefined)	-7.68%
O=C1CC2(CCN(CC3CC3)C2)CN1c1cccc(F)c1 (centres undefined)	-6.25%
O=C(Nc1ccccc1)C1CN(Cc2ccco2)CC12CCOCC2 (centres undefined)	-3.2%
CN(CC(N)=O)C(=O)CCCn1ccc2cc(Cl)ccc21	-2.13%
CC(=O)N1CCCN(Cc2nnc(C(C)(C)C)o2)CC1	-4.13%
Cc1cnn(C2CCN(Cc3ccccc3)C2)c1N (centres undefined)	-3.76%
Cn1ccnc1CN1CCN(c2ccc(C#N)cn2)CC1	-4.2%
OCC1CCCN1c1cc(NCc2cccnc2)ncn1 (centres undefined)	-16.6%
CC1(C)CN(C(=O)NCCc2ccn(-c3ccccc3)n2)CCO1	2.21%
CC(C)(C)c1cnc(CN2CCC(NC(=O)CC3CCCC3)CC2)o1	-15.5%
Cn1cc(S(=O)(=O)N2CCCC2CC(=O)c2cccs2)cn1 (centres undefined)	-8.08%
CCCn1ccnc1CN1CCCC1c1cccc(-n2ccnc2)n1 (centres undefined)	-22.2%
CN(C)C(=O)[C@@H]1CC[C@@H]2[C@@H](CCN2Cc2ccccn2)O1	-3.55%

SMILES	cytotoxicity at 10 µM
Cc1ccc(F)cc1CC(=O)N1CC[C@@]2(O)CCNC[C@H]2C1	2.38%
Cc1cc(CN(C)C(=O)NC(C)Cc2ccco2)no1 (centres undefined)	6.62%
CN(CC1CCOC1)c1ncc(Br)cn1 (centres undefined)	4.23%
CC(C)Cc1noc(CN(C)C[C@]2(O)CCCN3CCCC[C@@H]32)n1	-2.36%
CCCC1CCCN(C(=O)Nc2ccc(F)c(C(N)=O)c2)CC1 (centres undefined)	-2.27%
CN(C1CCCCC1)S(=O)(=O)N1CCN(Cc2ccon2)CC1	6.75%
COc1ccccc1C1(CNC(=O)NCc2noc(C)n2)CC1	-0.343%
COC(=O)CCn1ccc(=O)c2ccccc21	-6.84%
CC(C)CS(=O)(=O)N1CCC2(CN(c3ccsc3)C(=O)CN2C)C1 (centres undefined)	6.88%
N#Cc1c(Cl)nsc1NCc1ccnc(OCC(F)(F)F)c1	12.5%
O=C(c1cnco1)N1C[C@@H](O)[C@H](Oc2cccc(F)c2)C1	-17.5%
CC(NC(=O)N1CCN(c2ncccn2)CC1)c1ccc(C#N)cc1 (centres undefined)	-2.81%
CC(C)C[C@H](Nc1nc(C2CCCC2)nc2c1cnn2C)C(N)=O	-42.3%
C[C@@H]1CN(S(=O)(=O)c2ccc(F)cc2Cl)C[C@]1(C)O	-2.83%
COc1ccccc1C(O)CNC(=O)NCc1cc[nH]n1 (centres undefined)	-8.81%
O=S(=O)(c1cccs1)N1Cc2nc(CN3CCCC3)oc2C1	-118%
COCCN(CCN(C)C)C(=O)NC1CC1	-1.78%
COCCNC(=O)c1nc2c(s1)CCCN2Cc1ccccc1	12.6%
CC(C)NC(=O)C1CN(C(=O)c2ccc(F)cc2)CC12CCOCC2 (centres undefined)	1.08%
O=C(c1ccco1)N1CC[C@@H](N2CCOCC2)[C@@H]1Cc1ccncc1	-78.2%
Cc1cc(C)n(CC2CN(Cc3cccnc3)CCO2)n1 (centres undefined)	-3.08%

Source: ChEMBL document CHEMBL4513216, “Probing the Open Global Health Chemical Diversity Library for Multistage-Active Starting Points for Next-Generation Antimalarials” (ACS Infect Dis, 2020)
